Measured values from PubChem BioAssay.
Activity calls are given as the source filed them.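 The calls were made as follows, unless noted: active = inhibition of the reporter signal at or above 50%; inactive = inhibition below 50%.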

Assays:
[1] = inhibitors of TNFa-induced NFkB p65 translocation, primary screen, imaging, HUVEC, MLSMR starter and 10KST1 sets (AID 438;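 active = inhibition above 20% together with a positive visual image hit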;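 also: compound added about 3h40 before a 20 min TNFalpha stimulation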;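 as to inhibition: signal is the nuclear over cytoplasmic p65 intensity ratio per well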); settings: HUVEC TNFa-induced p65 nuclear translocation; cell count: measured here: nuclei count (cytotoxicity indicator), at 2.08 µM; inhibition: at 2 µM, stronger effect = higher value, 0% TNFa-plus-vehicle, 100% no-TNFa wells
[2] = inhibitors of mutant huntingtin aggregation, primary screen, imaging, exon1htt(103Q)mCFP cells, high-content imaging (AID 483;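 active = visual image review flags a hit and inhibition of aggregation exceeds 20%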;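 also: compound exposure lasted 3 days before fixation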;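 as to nuclei count: percent of the per-plate median nuclei count of sample wells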); settings: exon1htt(103Q)mCFP cell line, aggregate imaging, at 2 µM; inhibition of aggregation: stronger effect = higher value; nuclei count: measured here: cell count, toxicity
[3] = inhibitors of E-selectin induction by TNFa, primary screen, imaging, HUVEC, immunofluorescence, MLSMR starter and 10KST1 sets (AID 487;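 active = visually confirmed hit in the image check and inhibition above 20%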;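 as to inhibition: signal is fraction of cell area covered by stained E-selectin grains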;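 as to nuclei count: 100% = median nuclei count of all wells on the same plate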); settings: HUVEC TNFalpha-induced E-selectin immunofluorescence imaging, at 2 µM; inhibition: stronger effect = higher value; nuclei count: measured here: cell number, toxicity
[4] = target: Voltage-gated potassium channel subunit beta-2 (Rattus norvegicus) (UniProt P62483); experiment: KvBeta enzyme negative modulators, primary screen, biochemical, NADPH fluorescence (AID 622;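 active = fluorescence slope higher than the sample average by over 3 SD, cut at about -0.22 in these data, passing the limit was not always enough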;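 also: slope of raw intensity against log time taken from 70 to 1610 s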); settings: recombinant KvBeta, 4-cyanobenzaldehyde reduction, at 10 µM, stronger effect = higher value
[5] = target: Voltage-gated potassium channel subunit beta-2 (Rattus norvegicus) (UniProt P62483); experiment: KvBeta positive modulators, primary screen, biochemical, NADPH fluorescence (AID 623;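 active = NADPH fluorescence slope more negative than the mean of all samples by about 3 SD, 99.7% confidence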;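 also: fluorescence intensity change per second fitted from 20 to 320 s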); settings: Recombinant KvBeta, NADPH fluorescence decrease slope, 10 min; at 10 µM; stronger effect = lower value
[6] = target: Muscarinic acetylcholine receptor M4 (Homo sapiens) (UniProt P08173); experiment: compounds altering M4/GIRK thallium flux, either direction, primary screen, M4 allosteric agonist project, cell-based, HEK293 M4/GIRK, BTC-AM (AID 625;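 active = fluorescence slope after compound addition differing from the mean of all tested samples at 99.7% confidence, mostly higher but some lower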;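 also: thallium influx through GIRK channels coupled to M4 in HEK293 cells with BTC-AM dye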); settings: at 10 µM, actives lie on both sides
Outline: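 Assay system: HEK293 cells with M4 receptor and GIRK channels / Controls: carbachol and DMSO controls / Schedule: 1 h dye loading, 2 min kinetic read / Technique: kinetic fluorescence with BTC-AM dye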

[7] = inhibitors of Sendai virus-induced IRF3 signaling, primary screen, TLR/RLR signaling modifier project, cell-based, Sendai virus stimulus, luciferase, 10K MLSCN set (AID 602276;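 active = inhibition at or above 50% at 10 µM; inactive = inhibition below 50%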;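 also: firefly luciferase from ISG56 promoter only with Renilla not read in this screen; 0% = Sendai virus plus DMSO and 100% = medium plus DMSO without virus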); settings: HEK293 RL24 IRF3 luciferase reporter, at 10 µM, stronger effect = higher value
[8] = inhibitors of poly I:C-induced TLR3 signaling, primary screen, cell-based, poly I:C stimulus, luciferase, 10K MLSCN set (AID 602277); settings: HEK293-TLR3 RL24 IRF3 luciferase reporter, at 10 µM, stronger effect = higher value

Chain of Voltage-gated potassium channel subunit beta-2 (Rattus norvegicus) (P62483 whole entry, looked up): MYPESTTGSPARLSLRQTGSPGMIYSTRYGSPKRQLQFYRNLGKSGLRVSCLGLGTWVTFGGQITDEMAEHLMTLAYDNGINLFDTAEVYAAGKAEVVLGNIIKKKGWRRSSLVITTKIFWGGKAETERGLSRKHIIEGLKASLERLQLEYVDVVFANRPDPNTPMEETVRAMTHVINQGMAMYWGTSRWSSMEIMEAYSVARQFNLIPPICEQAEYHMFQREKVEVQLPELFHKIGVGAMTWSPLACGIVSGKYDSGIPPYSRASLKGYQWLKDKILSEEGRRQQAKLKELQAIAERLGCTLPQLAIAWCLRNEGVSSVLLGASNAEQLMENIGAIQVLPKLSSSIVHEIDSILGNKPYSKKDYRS
Chain of Muscarinic acetylcholine receptor M4 (Homo sapiens) (P08173 whole entry, looked up): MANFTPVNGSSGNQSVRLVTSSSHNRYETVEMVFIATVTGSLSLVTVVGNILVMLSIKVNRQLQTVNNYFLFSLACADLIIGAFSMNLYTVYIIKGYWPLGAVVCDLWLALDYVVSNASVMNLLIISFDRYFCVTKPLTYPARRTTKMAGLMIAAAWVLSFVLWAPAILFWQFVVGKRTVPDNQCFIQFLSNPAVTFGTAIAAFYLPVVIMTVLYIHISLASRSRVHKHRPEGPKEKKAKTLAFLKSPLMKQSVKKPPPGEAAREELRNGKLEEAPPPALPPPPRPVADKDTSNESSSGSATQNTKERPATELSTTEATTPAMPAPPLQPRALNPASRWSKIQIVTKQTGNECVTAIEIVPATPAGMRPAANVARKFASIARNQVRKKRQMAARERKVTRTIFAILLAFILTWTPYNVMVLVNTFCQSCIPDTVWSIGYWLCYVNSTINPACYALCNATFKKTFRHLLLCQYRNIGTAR

Compound	cell count [1]	inhibition [1]	inhibition of aggregation [2]	nuclei count [2]	inhibition [3]	nuclei count [3]	fluorescence slope [4]	NADPH fluorescence slope [5]	fluorescence slope [6]	inhibition [7]	inhibition [8]
O=C(NCc1ccc2c(c1)OCO2)c1cc2n(n1)C(C(F)(F)F)CC(c1ccc3c(c1)OCO3)N2 (stereo unspecified)	407	-1.6% (inactive)	26.5% (inactive)	89.1%	-32% (inactive)	106%	-0.558 (inactive)	-4.2e-05 (inactive)	0.0053 (inactive)	18.5% (inactive)	24.4% (inactive)
CC(=O)Nc1ccc(S(=O)(=O)n2cnc(C)c2)cc1	697	-10.2% (inactive)	-20.6% (inactive)	99.8%	-26.8% (inactive)	118%	-0.584 (inactive)	4.1e-05 (inactive)	0.0072 (inactive)	-6.5% (inactive)	-8.68% (inactive)
O=S(=O)(c1ccccc1)N1CCN(C2CCCCCCC2)CC1	221	9.7% (inactive)	9% (inactive)	80.6%	-53.1% (inactive)	148%	-0.479 (inactive)	-1.1e-05 (inactive)	0.00309 (inactive)	-8.03% (inactive)	-10% (inactive)
CCOC(=O)c1sc(C)c2c1NC(C)(c1cccs1)NC2=O (stereo unspecified)	674	-2% (inactive)	-5.5% (inactive)	104%	-10.7% (inactive)	101%	-0.49 (inactive)	1.8e-05 (inactive)	0.00453 (inactive)	5.21% (inactive)	10.9% (inactive)
COc1cccc(OC)c1C(=O)Nc1cccc(C(C)=O)c1	734	-11.6% (inactive)	19.3% (inactive)	95.5%	15.5% (inactive)	104%	-0.53 (inactive)	-1.1e-05 (inactive)	0.00451 (inactive)	12.1% (inactive)	27.4% (inactive)
Cn1c(CCCNC(=O)c2ccccc2)nc2ccccc21	761	-25.8% (inactive)	-0.3% (inactive)	104%	-49.3% (inactive)	131%	-0.275 (inactive)	-5.3e-05 (inactive)	0.00743 (inactive)	13.2% (inactive)	1.35% (inactive)
COc1cccc2cc(C(=O)n3ccc(C)n3)c(=O)oc12	297	-8% (inactive)	-15.2% (inactive)	93.5%	10.9% (inactive)	88.2%	-0.409 (inactive)	1.2e-05 (inactive)	0.00485 (inactive)	13.4% (inactive)	12.3% (inactive)
CS(=O)(=O)N(CC(=O)NCc1ccccn1)c1ccc2c(c1)OCCO2	755	-7.5% (inactive)	13% (inactive)	101%	26% (inactive)	78.9%	-0.515 (inactive)	-4.7e-06 (inactive)	0.00626 (inactive)	14.9% (inactive)	15.8% (inactive)
Cc1cc2c(=O)n(CC(=O)N3CCN(c4ccccc4)CC3)cnc2s1	632	-22.3% (inactive)	0.5% (inactive)	105%	2.7% (inactive)	94.9%	-0.595 (inactive)	1.9e-06 (inactive)	0.0045 (inactive)	7.52% (inactive)	14.5% (inactive)
O=C(NCCCN1CCCC1=O)c1cncc(Br)c1	394	-5.8% (inactive)	14.1% (inactive)	91.8%	54.5% (active)	72.7%	-0.418 (inactive)	-9.4e-05 (inactive)	0.00605 (inactive)	13.1% (inactive)	24.3% (inactive)
CCOC(=O)c1[nH]nc(-c2c(O)cc(C)cc2O)c1-c1csc(C)n1	495	-16.3% (inactive)	-2.1% (inactive)	87.5%	56.2% (inactive)	61.3%	-0.453 (inactive)	-0.000313 (inactive)	0.00535 (inactive)	-7.71% (inactive)	-0.807% (inactive)
CCSCCC(NC1=CC(=O)CC(C)(C)C1)C(=O)O (stereo unspecified)	353	9.3% (inactive)	13.5% (inactive)	98%	-77.8% (inactive)	94.9%	-0.566 (inactive)	-6.6e-05 (inactive)	0.00496 (inactive)	-16.8% (inactive)	98.7% (active)
Cc1cnn(C(=S)NCc2ccco2)c1	465	-13.6% (inactive)	17.2% (inactive)	94.5%	-15.2% (inactive)	99.9%	-0.49 (inactive)	-3.2e-05 (inactive)	0.0043 (inactive)	6.4% (inactive)	1.55% (inactive)
Cc1ccc(S(=O)(=O)c2nc(-c3ccco3)oc2SCC(=O)NCC2CCCO2)cc1 (stereo unspecified)	822	-8% (inactive)	4% (inactive)	104%	-16.1% (inactive)	109%	-0.458 (inactive)	-4.2e-05 (inactive)	0.00374 (inactive)	15.8% (inactive)	18.5% (inactive)
COc1ccc(CNC(=O)Cn2nc(C(F)(F)F)c3c2CCC3)cc1	620	-13.3% (inactive)	-8% (inactive)	103%	-56.6% (inactive)	116%	-0.396 (inactive)	-9.3e-05 (inactive)	0.00662 (inactive)	6.68% (inactive)	19.7% (inactive)
CCCCc1ccc(NC(=O)COCC)cc1	366	-2.7% (inactive)	-8.1% (inactive)	110%	-34.5% (inactive)	98.4%	-0.585 (inactive)	1.7e-05 (inactive)	0.00366 (inactive)	-24.8% (inactive)	-77.1% (inactive)
Cc1cc(S(=O)(=O)NC2CCCCC2)ccc1OCC(=O)NCc1ccccn1	346	-8.6% (inactive)	7.8% (inactive)	96.4%	-70.2% (inactive)	106%	-0.607 (inactive)	5.7e-06 (inactive)	0.0059 (inactive)	20.7% (inactive)	34% (inactive)
N#CC(C(=O)Nc1ccccc1)=C1CCCCC1	356	-8.4% (inactive)	-8% (inactive)	108%	-98.6% (inactive)	131%	-0.516 (inactive)	-4.4e-05 (inactive)	0.0049 (inactive)	-3.44% (inactive)	-28.2% (inactive)
O=C(COC(=O)C1(c2ccccc2F)CCCC1)NC1CCS(=O)(=O)C1 (stereo unspecified)	804	-6.9% (inactive)	-2.4% (inactive)	124%	-14.4% (inactive)	106%	-0.578 (inactive)	-7.2e-06 (inactive)	0.00752 (inactive)	-1.97% (inactive)	9.43% (inactive)
COc1cccc2cc(C(=O)N3CCN(C45CC6CC(CC(C6)C4)C5)CC3)c(=O)oc12	213	9.1% (inactive)	17.3% (inactive)	71.5%	43.8% (inactive)	85.2%	-0.443 (inactive)	2.5e-05 (inactive)	0.00456 (inactive)	5.81% (inactive)	21.6% (inactive)
COC(=O)c1[nH]c2ccccc2c1NC(=O)CN1CCC(C(N)=O)(N2CCCCC2)CC1	259	3.8% (inactive)	6.6% (inactive)	72.7%	-114% (inactive)	168%	-0.598 (inactive)	-1.9e-05 (inactive)	0.00286 (inactive)	20.8% (inactive)	30.6% (inactive)
CCOc1ccc(C(=O)N2CCC(C(=O)c3ccc4c(c3)OCCO4)CC2)cc1	511	-4.3% (inactive)	6% (inactive)	91.2%	-99.7% (inactive)	116%	-0.511 (inactive)	-0.000103 (inactive)	0.00391 (inactive)	10.8% (inactive)	2.96% (inactive)
Cc1ccccc1NC(=O)C1CCC(C)(C(=O)O)C1(C)C (stereo unspecified)	485	3.5% (inactive)	1.6% (inactive)	94.4%	-269% (inactive)	109%	-0.581 (inactive)	1.1e-05 (inactive)	0.00574 (inactive)	-5.54% (inactive)	8.98% (inactive)
COC(=O)c1ccccc1S(=O)(=O)N(CCCN1CCOCC1)Cc1cccs1	328	2.1% (inactive)	2.9% (inactive)	104%	-43.1% (inactive)	115%	-0.502 (inactive)	1.2e-05 (inactive)	0.00684 (inactive)	14% (inactive)	19.2% (inactive)
Cc1ccc(S(=O)(=O)N2CCC(C(=O)N[C@@H](Cc3ccccc3)C(=O)O)CC2)cc1	332	-14.4% (inactive)	11.7% (inactive)	99.8%	41.9% (inactive)	97.6%	-0.563 (inactive)	-4.9e-05 (inactive)	0.00616 (inactive)	-10.7% (inactive)	-5.08% (inactive)
O=c1c2c3c(sc2nc2sc(C4CC4)nn12)CCCC3	428	-8.3% (inactive)	19.5% (inactive)	80.2%	34.4% (inactive)	67.7%	-0.602 (inactive)	3.7e-05 (inactive)	0.00546 (inactive)	-18.7% (inactive)	-51.7% (inactive)
